Laboratory results published in ChEMBL document CHEMBL1137710, “Synthesis and in vitro antitumor activity of new quinoxaline derivatives” (2009).

Experiments:
Type in all cases: functional
NCI-H460 = assay: Anticancer activity against human NCI-H460 cells assessed as cell growth at 100 uM after 48 hrs by sulforhodamine B assay; conditions: NCI-H460, 48 h, read-out: Activity
MCF7 [1] = assay: Anticancer activity against human MCF7 cells assessed as cell growth at 100 uM after 48 hrs by sulforhodamine B assay; conditions: MCF7, 48 h, read-out: Activity
SF-268 [2] = assay: Anticancer activity against human SF268 cells assessed as cell growth at 100 uM after 48 hrs by sulforhodamine B assay; conditions: SF-268, 48 h, read-out: Activity
K562 = assay: Growth inhibition of human K562 cells after 48 hrs by sulforhodamine B assay; conditions: K562, 48 h
Procedure, shortened: (§1)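 NCI 60-human-tumor-cell-line panel, with compounds tested over a 5-log dose range. Values are taken from dose-response curves as log10 molar concentrations: GI50 is 50% net growth inhibition, TGI is total growth inhibition, and LC50 is 50% net cell death.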

[3] = Growth inhibition of human […] cells after 48 hrs by sulforhodamine B assay; procedure, shortened: as §1
A549 = assay: Growth inhibition of human A549 cells after 48 hrs by sulforhodamine B assay; conditions: A549, 48 h; procedure, shortened: as §1
HOP-62 = assay: Growth inhibition of human HOP62 cells after 48 hrs by sulforhodamine B assay; conditions: HOP-62, 48 h; procedure, shortened: as §1
NCI-H23 = assay: Growth inhibition of human NCI-H23 cells after 48 hrs by sulforhodamine B assay; conditions: NCI-H23, 48 h; procedure, shortened: as §1
NCI-H322M = assay: Growth inhibition of human NCI-H322M cells after 48 hrs by sulforhodamine B assay; procedure, shortened: as §1
NCI-H522 = assay: Growth inhibition of human NCI-H522 cells after 48 hrs by sulforhodamine B assay; conditions: NCI-H522, 48 h; procedure, shortened: as §1
HCT-116 = assay: Growth inhibition of human HCT116 cells after 48 hrs by sulforhodamine B assay; conditions: HCT-116, 48 h; procedure, shortened: as §1
SW-620 = assay: Growth inhibition of human SW620 cells after 48 hrs by sulforhodamine B assay; conditions: SW-620, 48 h
Procedure, shortened: (§2)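 Run in the NCI 60-human-tumour-cell-line panel, tested over a 5-log dose range. Dose–response curves gave three values per cell line, each as a log10 molar concentration: GI50 (50% inhibition of net cell growth), TGI (total inhibition of net growth) and LC50 (50% net cell death). The mean graph midpoint is the arithmetic mean over all lines, with insensitive lines entered at the highest concentration tested.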

SF-268 [4] = assay: Growth inhibition of human SF268 cells after 48 hrs by sulforhodamine B assay; conditions: SF-268, 48 h; procedure, shortened: as §1
SF-295 = assay: Growth inhibition of human SF295 cells after 48 hrs by sulforhodamine B assay; conditions: SF-295, 48 h; procedure, shortened: as §1
U-251 = assay: Growth inhibition of human U251 cells after 48 hrs by sulforhodamine B assay; conditions: U-251, 48 h; procedure, shortened: as §2
LOX IMVI = assay: Growth inhibition of human LOXIMVI cells after 48 hrs by sulforhodamine B assay; procedure, shortened: as §1
M14 = assay: Growth inhibition of human M14 cells after 48 hrs by sulforhodamine B assay; conditions: M14, 48 h; procedure, shortened: as §1
SK-MEL-2 = assay: Growth inhibition of human SK-MEL-2 cells after 48 hrs by sulforhodamine B assay; conditions: SK-MEL-2, 48 h; procedure, shortened: as §1
SK-MEL-28 = assay: Growth inhibition of human SK-MEL-28 cells after 48 hrs by sulforhodamine B assay; conditions: SK-MEL-28, 48 h; procedure, shortened: as §1
SK-MEL-5 = assay: Growth inhibition of human SK-MEL-5 cells after 48 hrs by sulforhodamine B assay; conditions: SK-MEL-5, 48 h; procedure, shortened: as §1
UACC-62 = assay: Growth inhibition of human UACC62 cells after 48 hrs by sulforhodamine B assay; conditions: UACC-62, 48 h; procedure, shortened: as §2
IGROV-1 = assay: Growth inhibition of human IGROV1 cells after 48 hrs by sulforhodamine B assay; conditions: IGROV-1, 48 h; procedure, shortened: as §1
OVCAR-4 = assay: Growth inhibition of human OVCAR4 cells after 48 hrs by sulforhodamine B assay; conditions: OVCAR-4, 48 h; procedure, shortened: as §1
SK-OV-3 = assay: Growth inhibition of human SKOV3 cells after 48 hrs by sulforhodamine B assay; conditions: SK-OV-3, 48 h; procedure, shortened: as §1
786-0 = assay: Growth inhibition of human 786-0 cells after 48 hrs by sulforhodamine B assay; conditions: 786-0, 48 h; procedure, shortened: as §1
CAKI-1 = assay: Growth inhibition of human Caki1 cells after 48 hrs by sulforhodamine B assay; conditions: CAKI-1, 48 h; procedure, shortened: as §1
UO-31 = assay: Growth inhibition of human UO31 cells after 48 hrs by sulforhodamine B assay; conditions: UO-31, 48 h; procedure, shortened: as §2
DU-145 = assay: Growth inhibition of human DU145 cells after 48 hrs by sulforhodamine B assay; conditions: DU-145, 48 h; procedure, shortened: as §1
MDA-MB-435 = assay: Growth inhibition of human MDA-MB-435 cells after 48 hrs by sulforhodamine B assay; conditions: MDA-MB-435, 48 h; procedure, shortened: as §1
MCF7 [5] = assay: Growth inhibition of human MCF7 cells after 48 hrs by sulforhodamine B assay; conditions: MCF7, 48 h; procedure, shortened: as §1
[6] = read-out: pLC50 (the source's name) (converted)

Nc1cc(N)c2nc(-c3ccccc3)c(Oc3ccc(F)cc3)nc2c1
growth at 100 µM (NCI-H460): 0%
growth at 100 µM (MCF7 [1]): 2%
growth at 100 µM (SF-268 [2]): 6%
GI50 (K562): 11 µM
LC50 (K562): > 100 µM
TGI (K562; read-out: pTGI (converted)): > 100 µM
GI50 [3]: 12.3 µM
LC50 [3]: > 100 µM
TGI ([3]; read-out: pTGI (converted)): 46.8 µM
GI50 (A549): 24 µM
LC50 (A549): 89.1 µM
TGI (A549; read-out: pTGI (converted)): 46.8 µM
GI50 (HOP-62): 21.4 µM
LC50 (HOP-62): > 100 µM
TGI (HOP-62; read-out: pTGI (converted)): 49 µM
GI50 (NCI-H23): 20.9 µM
LC50 (50% net cell kill concentration) (NCI-H23): 77.6 µM
TGI (NCI-H23; read-out: pTGI (converted)): 39.8 µM
GI50 (NCI-H322M): 17 µM
LC50 (NCI-H322M): 81.3 µM
TGI (NCI-H322M; read-out: pTGI (converted)): 37.2 µM
GI50 (NCI-H522): 64.6 µM
LC50 (NCI-H522): > 100 µM
TGI (NCI-H522; read-out: pTGI (converted)): > 100 µM
GI50 (HCT-116): 14.8 µM
LC50 (concentration causing 50% net cell death) (HCT-116): > 100 µM
TGI (HCT-116; read-out: pTGI (converted)): 81.3 µM
GI50 (SW-620): 19.5 µM
CC50 (SW-620; [6]): > 100 µM
TGI (SW-620; read-out: pTGI (converted)): 50.1 µM
GI50 (SF-268 [4]): 13.8 µM
LC50 (SF-268 [4]): > 100 µM
TGI (SF-268 [4]; read-out: pTGI (converted)): 47.9 µM
GI50 (SF-295): 20.4 µM
LC50 (50% net cell kill) (SF-295): 72.4 µM
TGI (SF-295; read-out: pTGI (converted)): 38.9 µM
GI50 (U-251): 23.4 µM
LC50 (50% net cell kill) (U-251): > 100 µM
TGI (U-251; read-out: pTGI (converted)): 79.4 µM
GI50 (LOX IMVI): 43.7 µM
LC50 (LOX IMVI): > 100 µM
TGI (LOX IMVI; read-out: pTGI (converted)): > 100 µM
GI50 (M14): 17 µM
CC50 (M14; [6]): > 100 µM
TGI (M14; read-out: pTGI (converted)): 44.7 µM
GI50 (SK-MEL-2): 42.7 µM
CC50 (SK-MEL-2; [6]): > 100 µM
TGI (SK-MEL-2; read-out: pTGI (converted)): > 100 µM
GI50 (SK-MEL-28): 19.5 µM
CC50 (SK-MEL-28; [6]): > 100 µM
TGI (SK-MEL-28; read-out: pTGI (converted)): 46.8 µM
GI50 (SK-MEL-5): 12.3 µM
CC50 (SK-MEL-5; [6]): 83.2 µM
TGI (SK-MEL-5; read-out: pTGI (converted)): 31.6 µM
GI50 (UACC-62): 15.8 µM
CC50 (UACC-62; [6]): 69.2 µM
TGI (UACC-62; read-out: pTGI (converted)): 33.1 µM
GI50 (IGROV-1): 28.2 µM
CC50 (IGROV-1; [6]): > 100 µM
TGI (IGROV-1; read-out: pTGI (converted)): > 100 µM
GI50 (OVCAR-4): 8.32 µM
CC50 (OVCAR-4; [6]): > 100 µM
TGI (OVCAR-4; read-out: pTGI (converted)): 35.5 µM
GI50 (SK-OV-3): 20.9 µM
CC50 (SK-OV-3; [6]): 83.2 µM
TGI (SK-OV-3; read-out: pTGI (converted)): 41.7 µM
GI50 (786-0): 15.5 µM
CC50 (786-0; [6]): 75.9 µM
TGI (786-0; read-out: pTGI (converted)): 34.7 µM
GI50 (CAKI-1): 11.2 µM
CC50 (CAKI-1; [6]): 53.7 µM
TGI (CAKI-1; read-out: pTGI (converted)): 24.5 µM
GI50 (UO-31): 13.5 µM
CC50 (UO-31; [6]): > 100 µM
TGI (UO-31; read-out: pTGI (converted)): 45.7 µM
GI50 (DU-145): 0.46 µM
CC50 (DU-145; [6]): > 100 µM
TGI (DU-145; read-out: pTGI (converted)): 87.1 µM
GI50 (MDA-MB-435): 15.8 µM
CC50 (MDA-MB-435; [6]): 67.6 µM
TGI (MDA-MB-435; read-out: pTGI (converted)): 32.4 µM
GI50 (MCF7 [5]): 20.4 µM
CC50 (MCF7 [5]; [6]): > 100 µM
TGI (MCF7 [5]; read-out: pTGI (converted)): > 100 µM
